Data: ChEMBL document CHEMBL1137618, “Synthesis and structure-activity relationship studies of 3,6-diazabicyclo[3.2.0]heptanes as novel alpha4beta2 nicotinic acetylcholine receptor selective agonists” (J Med Chem, 2007)

Tests used:
[1] = Displacement of [3H]cytisine from neuronal nicotinic acetylcholine receptor in rat brain membrane; format: cell membranes
[2] = molecular target: T1, Neuronal acetylcholine receptor; alpha3/beta4 (Homo sapiens, UniProt P30926+P32297); test: Agonist activity at recombinant human alpha-3-beta-4 nAChR expressed in HEK293 cells assessed as induction of calcium influx by FLIPR assay; format: functional, cell-based
T1 sequence (P30926 whole entry): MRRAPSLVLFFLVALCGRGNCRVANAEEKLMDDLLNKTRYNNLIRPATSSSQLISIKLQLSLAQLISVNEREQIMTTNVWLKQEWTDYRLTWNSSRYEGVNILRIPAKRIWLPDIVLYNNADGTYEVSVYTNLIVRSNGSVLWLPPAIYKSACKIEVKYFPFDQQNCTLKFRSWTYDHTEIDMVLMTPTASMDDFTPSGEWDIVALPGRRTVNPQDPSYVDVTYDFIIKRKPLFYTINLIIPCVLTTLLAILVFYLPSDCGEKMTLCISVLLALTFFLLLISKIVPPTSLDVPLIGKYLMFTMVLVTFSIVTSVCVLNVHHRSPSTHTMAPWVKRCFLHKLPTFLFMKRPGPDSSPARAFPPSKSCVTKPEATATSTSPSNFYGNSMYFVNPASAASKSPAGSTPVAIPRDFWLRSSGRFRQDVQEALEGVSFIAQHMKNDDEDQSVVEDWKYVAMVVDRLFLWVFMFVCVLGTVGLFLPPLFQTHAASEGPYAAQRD
T1 sequence (P32297 whole entry): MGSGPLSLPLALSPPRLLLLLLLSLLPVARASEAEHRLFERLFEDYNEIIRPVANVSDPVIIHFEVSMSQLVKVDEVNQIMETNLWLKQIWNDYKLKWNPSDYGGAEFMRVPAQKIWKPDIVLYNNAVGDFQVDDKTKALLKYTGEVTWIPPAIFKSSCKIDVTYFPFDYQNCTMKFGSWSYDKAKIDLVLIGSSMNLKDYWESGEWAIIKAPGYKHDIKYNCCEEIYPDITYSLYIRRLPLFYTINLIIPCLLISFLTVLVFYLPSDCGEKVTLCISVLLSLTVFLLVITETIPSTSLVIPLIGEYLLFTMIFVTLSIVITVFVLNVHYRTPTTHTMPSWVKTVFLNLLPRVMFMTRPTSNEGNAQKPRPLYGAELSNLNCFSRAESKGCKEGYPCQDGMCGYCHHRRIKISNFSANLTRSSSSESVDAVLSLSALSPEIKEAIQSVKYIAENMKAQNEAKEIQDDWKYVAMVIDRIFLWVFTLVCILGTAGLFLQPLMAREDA

[3] = molecular target: T1, Neuronal acetylcholine receptor; alpha3/beta4; test: Agonist activity at recombinant human alpha3beta4 nAChR expressed in HEK293 cells assessed as induction of calcium influx by FLIPR assay relative to nicotine; format: functional, cell-based
In short: (§1)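 HEK-293 lines stably expressing human α4β2 or α3β4 nAChR, grown 24-48 h at 37 °C on poly-D-lysine in DMEM/10% FBS. Loaded with 2-4 µM Fluo-4 AM for ~0.75-1 h at room temperature in the dark, in NMDG Ringer pH 7.4. Serial log dilutions added, then peak calcium fluorescence read on FLIPR after buffer-blank subtraction.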

[4] = molecular target: T2, Neuronal acetylcholine receptor; alpha4/beta2 (Homo sapiens, UniProt P17787+P43681); test: Agonist activity at recombinant human alpha-4-beta-2 nAChR expressed in HEK293 cells assessed as induction of calcium influx by FLIPR assay; format: functional, cell-based
T2 sequence (P17787 whole entry): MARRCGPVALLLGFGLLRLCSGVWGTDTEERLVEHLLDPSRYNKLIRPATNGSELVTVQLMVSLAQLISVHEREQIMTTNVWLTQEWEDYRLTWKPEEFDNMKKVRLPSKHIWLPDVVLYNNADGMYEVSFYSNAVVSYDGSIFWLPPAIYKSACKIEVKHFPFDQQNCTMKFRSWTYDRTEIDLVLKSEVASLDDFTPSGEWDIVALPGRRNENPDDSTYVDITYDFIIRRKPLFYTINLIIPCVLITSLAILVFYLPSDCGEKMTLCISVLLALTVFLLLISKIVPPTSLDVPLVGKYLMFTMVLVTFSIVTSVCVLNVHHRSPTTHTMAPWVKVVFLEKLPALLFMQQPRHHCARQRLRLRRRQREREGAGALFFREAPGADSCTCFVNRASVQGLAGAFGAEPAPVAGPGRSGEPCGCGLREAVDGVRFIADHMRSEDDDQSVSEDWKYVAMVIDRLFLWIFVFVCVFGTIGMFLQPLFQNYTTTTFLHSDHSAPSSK
T2 sequence (P43681 whole entry): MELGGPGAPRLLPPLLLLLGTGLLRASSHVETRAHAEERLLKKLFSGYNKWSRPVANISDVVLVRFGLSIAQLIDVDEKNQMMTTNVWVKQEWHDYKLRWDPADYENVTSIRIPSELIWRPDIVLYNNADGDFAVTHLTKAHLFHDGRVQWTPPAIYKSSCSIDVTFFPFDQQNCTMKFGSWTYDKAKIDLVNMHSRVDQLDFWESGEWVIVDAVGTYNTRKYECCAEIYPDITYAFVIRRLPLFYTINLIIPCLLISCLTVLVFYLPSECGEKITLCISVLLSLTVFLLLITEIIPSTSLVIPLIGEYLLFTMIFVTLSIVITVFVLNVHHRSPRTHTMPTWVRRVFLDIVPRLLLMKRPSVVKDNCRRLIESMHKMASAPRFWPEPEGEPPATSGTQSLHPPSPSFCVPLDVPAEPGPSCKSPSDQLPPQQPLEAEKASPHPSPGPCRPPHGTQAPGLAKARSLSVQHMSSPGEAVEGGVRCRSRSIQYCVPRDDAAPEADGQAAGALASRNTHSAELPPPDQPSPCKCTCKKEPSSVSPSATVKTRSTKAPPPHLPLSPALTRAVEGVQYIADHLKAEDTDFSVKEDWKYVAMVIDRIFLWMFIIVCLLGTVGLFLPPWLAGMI

[5] = molecular target: T2, Neuronal acetylcholine receptor; alpha4/beta2; test: Agonist activity at recombinant human alpha-4-beta-2 nAChR expressed in HEK293 cells assessed as induction of calcium influx by FLIPR assay relative to nicotine; format: functional, cell-based; in short: as §1

Row | SMILES | Ki [1] [nM] | Log Ki [1] | EC50 ([2]; read-out: EC50) [nM] | EC50 ([2]; read-out: Log EC50 (converted)) [nM] | Activity [3] [%] | EC50 ([4]; read-out: EC50) [nM] | Activity [5] [%] | EC50 ([4]; read-out: Log EC50 (converted)) [nM]
1 | Brc1cncc(N2C[C@H]3CN[C@H]3C2)c1 | 0.1 | -10.2 | 200 | 240 | 115 | 1100 | 161 | 
2 | Clc1cc(N2C[C@H]3CNC[C@H]32)cnc1Cl | 0.3 | -9.55 | 1000 |  | 92 | 300 | 117 | 263
3 | Clc1cc(N2C[C@@H]3CN[C@@H]3C2)cnc1Br | 0.2 | -9.62 | 600 |  | 92 | 400 | 108 | 
4 | N#Cc1cncc(N2C[C@@H]3CNC[C@@H]32)c1 | 0.9 | -9.07 | 13700 | 12300 | 47 | 11400 | 34 | 9120
5 | COc1cc(N2C[C@@H]3CN[C@@H]3C2)cnc1Br | 1.9 | -8.71 | 4000 |  | 72 | 2200 | 64 | 
6 | c1cncc(N2C[C@H]3CNC[C@H]32)c1 | 1.3 | -8.88 | 2940 | 29500 | 62 | 1900 | 116 | 1820
7 | Clc1ccc(N2C[C@@H]3CN[C@@H]3C2)cn1 | 0.6 | -9.24 | 400 |  | 110 | 200 | 162 | 162
8 | Brc1cc(N2C[C@@H]3CN[C@@H]3C2)cnc1Br | 0.3 | -9.52 | 1300 |  | 90 | 1200 | 122 | 
9 | Cc1cc(N2C[C@@H]3CNC[C@@H]32)cnc1Cl | 0.2 | -9.7 | 2200 |  | 89 | 600 | 134 | 
10 | COc1cncc(N2C[C@H]3CNC[C@H]32)c1 | 0.8 | -9.12 | 25800 |  | 72 | 3600 | 90 | 3390
11 | N#Cc1cncc(N2C[C@H]3CN[C@H]3C2)c1 | 0.1 | -9.92 | 300 |  | 102 | 600 | 123 | 417
12 | N#Cc1cc(N2C[C@@H]3CN[C@@H]3C2)cnc1Br | 0.3 | -9.51 | 600 |  | 91 | 800 | 146 | 
13 | Clc1ccc(N2C[C@H]3CN[C@H]3C2)cn1 | 0.2 | -9.77 | 400 | 34.7 | 105 | 30 | 126 | 24.5
14 | N#Cc1cc(N2C[C@H]3CNC[C@H]32)cnc1Br | 0.3 | -9.6 | 2000 |  | 95 | 400 | 100 | 324
15 | N#Cc1cncc(N2C[C@@H]3CN[C@@H]3C2)c1 | 1.7 | -8.77 | 7100 |  | 84 | 14600 | 102 | 13200
16 | COc1cncc(N2C[C@@H]3CN[C@@H]3C2)c1 | 3 | -8.52 | 48100 | 46800 | 44 | 15800 | 55 | 13200
17 | Cc1cc(N2C[C@H]3CN[C@H]3C2)cnc1Cl | 0.04 | -10.4 | 200 | 178 | 119 | 700 | 228 | 72.4
18 | Clc1cc(N2C[C@H]3CN[C@H]3C2)cnc1Cl | 0.04 | -10.4 | 50 |  | 98 | 400 | 162 | 41.7
19 | Cc1ncc(N2C[C@@H]3CN[C@@H]3C2)cc1C#N | 0.6 | -9.2 | 900 |  | 94 | 800 | 119 | 724
20 | Cc1cc(N2C[C@H]3CN[C@H]3C2)cnc1C | 0.3 | -9.59 | 3300 |  | 96 | 200 | 124 | 
21 | Cc1cc(N2C[C@H]3CNC[C@H]32)cnc1C | 8 | -8.1 | 4200 |  | 86 | 2100 | 85 | 
22 | Brc1cncc(N2C[C@@H]3CN[C@@H]3C2)c1 | 1.4 | -8.84 | 9100 |  | 68 | 6500 | 53 | 6170
23 | Clc1cncc(N2C[C@H]3CNC[C@H]32)c1 | 3 | -8.53 | 23000 |  | 81 | 8100 | 88 | 7240
